Data taken from ChEMBL document CHEMBL1649392, “Synthesis of substituted 3-amino-N-phenyl-1H-indazole-1-carboxamides endowed with antiproliferative activity” (Eur J Med Chem, 2011).

Tests used:
Assay type in all cases: functional
[1] = Antiproliferative activity against human […] cells after 48 hrs by sulforhodamine B assay
Summary of the method: (§1)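 NCI 60-cell-line panel covering nine cancer types (leukemia, non-small cell lung, colon, CNS, melanoma, ovarian, renal, prostate, breast). Compounds were first tested at a single dose, then in a five-dose screen (series starting 0.01, 0.1 …) if they met NCI threshold criteria. Reported per line: GI50 (molar concentration inhibiting 50% net growth), TGI (total growth inhibition) and LC50 (50% net cell death).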

[2] = system: T47D; test: Antiproliferative activity against human T47D cells after 48 hrs by sulforhodamine B assay
Summary of the method: (§2)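 NCI 60-cell-line panel screen: single dose 10 µM first, then 5-dose testing (0.01, 0.1, … molar series). For each line, GI50 is the molar concentration giving 50% inhibition of net cell growth, TGI gives total inhibition of net growth, and LC50 gives 50% net cell death. Method follows the NCI DTP protocol.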

[3] = system: TK-10; test: Antiproliferative activity against human TK10 cells after 48 hrs by sulforhodamine B assay; details: TK-10, 48 h; summary of the method: as §2
[4] = system: SF-539; test: Antiproliferative activity against human SF539 cells after 48 hrs by sulforhodamine B assay; details: SF-539, 48 h; summary of the method: as §1
[5] = system: DU-145; test: Antiproliferative activity against human DU145 cells after 48 hrs by sulforhodamine B assay; details: DU-145, 48 h; summary of the method: as §1
[6] = system: HCC 2998; test: Antiproliferative activity against human HCC2998 cells after 48 hrs by sulforhodamine B assay; details: HCC 2998, 48 h; summary of the method: as §1
[7] = system: HCT-15; test: Antiproliferative activity against human HCT15 cells after 48 hrs by sulforhodamine B assay; details: HCT-15, 48 h; summary of the method: as §1
[8] = system: CAKI-1; test: Antiproliferative activity against human Caki1 cells after 48 hrs by sulforhodamine B assay; details: CAKI-1, 48 h; summary of the method: as §1
[9] = system: UACC-257; test: Antiproliferative activity against human UACC257 cells after 48 hrs by sulforhodamine B assay; details: UACC-257, 48 h; summary of the method: as §2
[10] = system: HOP-92; test: Antiproliferative activity against human HOP92 cells after 48 hrs by sulforhodamine B assay; details: HOP-92, 48 h; summary of the method: as §1
[11] = system: BT-549; test: Antiproliferative activity against human BT549 cells after 48 hrs by sulforhodamine B assay; details: BT-549, 48 h; summary of the method: as §1
[12] = system: Malme-3M; test: Antiproliferative activity against human MALME-3M cells after 48 hrs by sulforhodamine B assay; summary of the method: as §1
[13] = system: SK-MEL-2; test: Antiproliferative activity against human SK-MEL-2 cells after 48 hrs by sulforhodamine B assay; details: SK-MEL-2, 48 h; summary of the method: as §1
[14] = system: A549; test: Antiproliferative activity against human A549 cells after 48 hrs by sulforhodamine B assay; details: A549, 48 h; summary of the method: as §1
[15] = system: NCI-H226; test: Antiproliferative activity against human NCI-H226 cells after 48 hrs by sulforhodamine B assay; details: NCI-H226, 48 h; summary of the method: as §1
[16] = system: OVCAR-5; test: Antiproliferative activity against human OVCAR5 cells after 48 hrs by sulforhodamine B assay; details: OVCAR-5, 48 h; summary of the method: as §1
[17] = system: PC-3; test: Antiproliferative activity against human PC3 cells after 48 hrs by sulforhodamine B assay; details: PC-3, 48 h; summary of the method: as §1
[18] = system: ACHN; test: Antiproliferative activity against human ACHN cells after 48 hrs by sulforhodamine B assay; summary of the method: as §1
[19] = system: MOLT-4; test: Antiproliferative activity against human MOLT4 cells after 48 hrs by sulforhodamine B assay; details: MOLT-4, 48 h; summary of the method: as §1
[20] = system: RXF 393; test: Antiproliferative activity against human RXF393 cells after 48 hrs by sulforhodamine B assay; details: RXF 393, 48 h; summary of the method: as §1
[21] = system: SF-268; test: Antiproliferative activity against human SF268 cells after 48 hrs by sulforhodamine B assay; details: SF-268, 48 h; summary of the method: as §1
[22] = system: M14; test: Antiproliferative activity against human M14 cells after 48 hrs by sulforhodamine B assay; details: M14, 48 h; summary of the method: as §1
[23] = system: MDA-MB-231; test: Antiproliferative activity against human MDA-MB-231 cells after 48 hrs by sulforhodamine B assay; details: MDA-MB-231, 48 h; summary of the method: as §1
[24] = system: SK-OV-3; test: Antiproliferative activity against human SKOV3 cells after 48 hrs by sulforhodamine B assay; details: SK-OV-3, 48 h; summary of the method: as §1
[25] = system: 786-0; test: Antiproliferative activity against human 786-0 cells after 48 hrs by sulforhodamine B assay; details: 786-0, 48 h; summary of the method: as §1
[26] = system: COLO 205; test: Antiproliferative activity against human COLO205 cells after 48 hrs by sulforhodamine B assay; details: COLO 205, 48 h; summary of the method: as §1
[27] = Antiproliferative activity against human Hs 578T cells after 48 hrs by sulforhodamine B assay; summary of the method: as §1
[28] = system: UO-31; test: Antiproliferative activity against human UO31 cells after 48 hrs by sulforhodamine B assay; details: UO-31, 48 h; summary of the method: as §2
[29] = system: EKVX; test: Antiproliferative activity against human EKVX cells after 48 hrs by sulforhodamine B assay; summary of the method: as §1
[30] = system: SN12C; test: Antiproliferative activity against human SN12C cells after 48 hrs by sulforhodamine B assay; summary of the method: as §1
[31] = system: K562; test: Antiproliferative activity against human K562 cells after 48 hrs by sulforhodamine B assay; details: K562, 48 h; summary of the method: as §1
[32] = system: U-251; test: Antiproliferative activity against human U251 cells after 48 hrs by sulforhodamine B assay; details: U-251, 48 h; summary of the method: as §2
[33] = read-out: LC50 (the source's name)

With `Nc1ccc2c(c1)c(N)nn2C(=O)Nc1ccc(Cc2ccccc2)cc1` the GI50 [1] was 5.14 µM, the TGI [1] was 35 µM and the CC50 [1, 33] was > 100 µM. It also gave a GI50 [2] of 5.8 µM, an LC50 (concentration giving 50% net cell death) [2] of 66 µM and a TGI [2] of 22.8 µM. The GI50 [3] was 19.4 µM, the TGI [3] was 46 µM and the CC50 [3, 33] was > 100 µM. It also gave a GI50 [4] of 8.7 µM, a TGI [4] of 22.1 µM and a CC50 [4, 33] of 51.8 µM. The GI50 [5] was 10.9 µM, the TGI [5] was 24 µM and the CC50 [5, 33] was 52.6 µM. The GI50 [6] was 4.17 µM, the TGI [6] was 14.8 µM and the CC50 [6, 33] was 40.9 µM. The GI50 [7] was 2.75 µM, the LC50 (concentration causing 50% net cell death) [7] was 50.5 µM and the TGI [7] was 14.2 µM. For the same compound, the GI50 [8] was 4.3 µM, the TGI [8] was 26.8 µM and the CC50 [8, 33] was > 100 µM. For the same compound, the GI50 [9] was 14.5 µM, the TGI [9] was 29.7 µM and the CC50 [9, 33] was 60.8 µM. For the same compound, the GI50 [10] was 10.4 µM, the LC50 [10] was 57.4 µM and the TGI [10] was 24.4 µM. The GI50 [11] was 14.6 µM, the TGI [11] was 33.5 µM and the CC50 [11, 33] was 76.7 µM. The GI50 [12] was 18 µM, the LC50 (concentration causing 50% net cell death) [12] was > 100 µM and the TGI [12] was 89.8 µM. For the same compound, the GI50 [13] was 26.1 µM, the TGI [13] was 48.5 µM and the CC50 [13, 33] was 90.1 µM. The GI50 [14] was 6.58 µM, the TGI [14] was 57.1 µM and the CC50 [14, 33] was > 100 µM. The GI50 [15] was 16.1 µM, the TGI [15] was 38.3 µM and the CC50 [15, 33] was 91.4 µM. The GI50 [16] was 22.6 µM, the TGI [16] was 60.5 µM and the CC50 [16, 33] was > 100 µM. It also gave a GI50 [17] of 4.33 µM, a TGI [17] of 24 µM and a CC50 [17, 33] of 87 µM. The GI50 [18] was 3.37 µM, the TGI [18] was 13.7 µM and the CC50 [18, 33] was 39.6 µM. For the same compound, the GI50 [19] was 4.48 µM, the TGI [19] was 24.3 µM and the CC50 [19, 33] was > 100 µM. The GI50 [20] was 21.4 µM, the TGI [20] was 43.9 µM and the CC50 [20, 33] was 90.1 µM. It also gave a GI50 [21] of 13 µM, a TGI [21] of 30.7 µM and a CC50 [21, 33] of 72.5 µM. For the same compound, the GI50 [22] was 4.59 µM, the TGI [22] was 17.8 µM and the CC50 [22, 33] was 51.9 µM. It also gave a GI50 [23] of 7.74 µM, a TGI [23] of 22.7 µM and a CC50 [23, 33] of 54.3 µM. For the same compound, the GI50 [24] was 15.3 µM, the TGI [24] was 37.7 µM and the CC50 [24, 33] was 92.8 µM. It also gave a GI50 [25] of 12.4 µM, a TGI [25] of 25.9 µM and a CC50 [25, 33] of 54.3 µM. The GI50 [26] was 13.1 µM, the LC50 (concentration causing 50% net cell death) [26] was 53.9 µM and the TGI [26] was 26.5 µM. The GI50 [27] was 17.3 µM, the TGI [27] was 43 µM and the CC50 [27, 33] was > 100 µM. The GI50 [28] was 4.72 µM, the TGI [28] was 32.6 µM and the CC50 [28, 33] was > 100 µM. The GI50 [29] was 14 µM, the TGI [29] was 36.7 µM and the CC50 [29, 33] was 96.1 µM. For the same compound, the GI50 [30] was 13.4 µM, the TGI [30] was 30.9 µM and the CC50 [30, 33] was 71.1 µM. For the same compound, the GI50 [31] was 2.24 µM, the LC50 (concentration causing 50% net cell death) [31] was > 100 µM and the TGI [31] was 11.4 µM. The GI50 [32] was 6.53 µM, the LC50 (concentration giving 50% net cell death) [32] was 52 µM and the TGI [32] was 20.9 µM.
